Some results are limits rather than exact numbers.

Chain of Phosphatidylinositol 4-kinase beta (Q9UBF8 whole entry): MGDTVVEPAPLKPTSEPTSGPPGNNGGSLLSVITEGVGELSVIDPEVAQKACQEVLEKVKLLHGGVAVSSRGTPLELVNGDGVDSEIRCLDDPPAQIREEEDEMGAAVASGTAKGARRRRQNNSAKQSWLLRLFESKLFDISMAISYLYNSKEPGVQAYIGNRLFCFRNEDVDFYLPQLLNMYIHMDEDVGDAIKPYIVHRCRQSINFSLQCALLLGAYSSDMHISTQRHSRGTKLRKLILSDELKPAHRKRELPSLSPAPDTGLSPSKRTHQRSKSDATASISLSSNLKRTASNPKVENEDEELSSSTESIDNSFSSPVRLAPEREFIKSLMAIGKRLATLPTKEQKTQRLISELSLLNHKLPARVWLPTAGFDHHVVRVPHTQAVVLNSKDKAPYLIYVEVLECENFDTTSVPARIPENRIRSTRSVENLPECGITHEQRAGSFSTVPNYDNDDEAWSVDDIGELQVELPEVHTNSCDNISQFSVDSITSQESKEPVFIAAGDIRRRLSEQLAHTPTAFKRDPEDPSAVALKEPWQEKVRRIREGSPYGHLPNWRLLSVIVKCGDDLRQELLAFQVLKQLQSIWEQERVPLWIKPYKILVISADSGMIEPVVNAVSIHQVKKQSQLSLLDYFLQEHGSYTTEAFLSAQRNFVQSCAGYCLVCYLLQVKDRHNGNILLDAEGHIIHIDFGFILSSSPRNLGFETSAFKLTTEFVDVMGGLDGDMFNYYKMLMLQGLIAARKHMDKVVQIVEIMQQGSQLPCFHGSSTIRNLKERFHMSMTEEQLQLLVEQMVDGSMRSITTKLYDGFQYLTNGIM

One data set concerns the target Phosphatidylinositol 4-kinase beta (Homo sapiens, UniProt Q9UBF8). The data set is described as follows: Inhibition of recombinant full length his tagged PI4KB (unknown origin) incubated for 10 mins in presence of ATP by ADP-glo kinase assay.
Settings: not given; call rule not given here
(In ADP-Glo the light output rises with the ADP produced.)
`COC(=O)c1cc(Nc2nc(-c3sc(NC(=O)c4ccccc4)nc3C(F)(F)F)cs2)cc(C(F)(F)F)c1`: the IC50 result is listed as “Not Active”.

For `O=C(O)c1cc(Nc2nc(-c3sc(NC(=O)c4ccccc4)nc3C(F)(F)F)cs2)cc(C(=O)O)c1`, the IC50 result was “Not Active”.

As to `CC(C)(C)C(=O)Nc1nc(C(F)(F)F)c(-c2c[nH]c(Nc3cccc(C(F)(F)F)c3)n2)s1`, the half-inhibitory concentration (IC50) result is recorded as “Not Active”.

Tested on in a further data set: not listed separately
The experiment in a line: Cytotoxicity against human HeLa cells assessed as reduction in cell viability by MTT assay. The format is toxicity, cell-based.
Settings: not given
In outline:
(§1)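 MTT viability on HeLa or VeroE6 cells, run in parallel with the antiviral assays. CC50 from variable-slope sigmoidal dose–response regression.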
In general terms: Tetrazolium assays rely on reduction of a dye to a coloured formazan, in cell work by metabolically active cells.
In the case of `COC(=O)c1cc(Nc2nc(-c3sc(NC(=O)c4ccccc4)nc3C(F)(F)F)cs2)cc(C(F)(F)F)c1`, the CC50 came out at 22.9 µM.

As for `O=C(O)c1cc(Nc2nc(-c3sc(NC(=O)c4ccccc4)nc3C(F)(F)F)cs2)cc(C(=O)O)c1`, the CC50 is over 50 µM.

`CC(C)(C)C(=O)Nc1nc(C(F)(F)F)c(-c2c[nH]c(Nc3cccc(C(F)(F)F)c3)n2)s1`: the CC50 was over 50 µM.

Tested on in a further data set: not listed separately
The experiment in a line: Cytotoxicity against african green monkey Vero E6 cells assessed as reduction in cell viability by MTT assay. It counts as toxicity, cell-based. As to conditions: chlorocebus sabaeus, Vero E6 cells (Vero C1008). An outline of the steps:
as §1
For `COC(=O)c1cc(Nc2nc(-c3sc(NC(=O)c4ccccc4)nc3C(F)(F)F)cs2)cc(C(F)(F)F)c1`, the CC50 was over 50 µM.

Take `O=C(O)c1cc(Nc2nc(-c3sc(NC(=O)c4ccccc4)nc3C(F)(F)F)cs2)cc(C(=O)O)c1`: the CC50 is over 50 µM.

Turning to `CC(C)(C)C(=O)Nc1nc(C(F)(F)F)c(-c2c[nH]c(Nc3cccc(C(F)(F)F)c3)n2)s1`, the CC50 was over 50 µM.

Another data set has as its system Bacillus subtilis. The data set is described as follows: Antibacterial activity against Bacillus subtilis ATCC 6633 assessed as reduction in microbial growth measured after 18 hrs by CLSI based broth microdilution method. It counts as functional.
Settings: not given
An outline of the steps: (§2)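 MIC by CLSI broth microdilution in Mueller–Hinton medium, triplicate. Inoculum 5 × 10^4 CFU per well. Compounds taken up in DMSO (50 mg mL−1 stock) and diluted in medium. Read after 18 h at 35 ± 2 °C.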
As for `COC(=O)c1cc(Nc2nc(-c3sc(NC(=O)c4ccccc4)nc3C(F)(F)F)cs2)cc(C(F)(F)F)c1`, the MIC was over 32 µg/mL.

`O=C(O)c1cc(Nc2nc(-c3sc(NC(=O)c4ccccc4)nc3C(F)(F)F)cs2)cc(C(=O)O)c1`: the MIC was over 32 µg/mL.

For `CC(C)(C)C(=O)Nc1nc(C(F)(F)F)c(-c2c[nH]c(Nc3cccc(C(F)(F)F)c3)n2)s1`, the MIC was over 32 µg/mL.

A further data set deals with Enterococcus faecalis. The data set is described as follows: Antibacterial activity against Enterococcus faecalis ATCC 29212 assessed as reduction in microbial growth measured after 18 hrs by CLSI based broth microdilution method. It counts as functional.
Settings: not given
In outline: as §2
A general note: In broth dilution the organism is exposed to a series of concentrations in liquid medium.
Turning to `COC(=O)c1cc(Nc2nc(-c3sc(NC(=O)c4ccccc4)nc3C(F)(F)F)cs2)cc(C(F)(F)F)c1`, the MIC was over 32 µg/mL.

As to `O=C(O)c1cc(Nc2nc(-c3sc(NC(=O)c4ccccc4)nc3C(F)(F)F)cs2)cc(C(=O)O)c1`, the minimal inhibitory concentration (MIC) is over 32 µg/mL.

Consider `CC(C)(C)C(=O)Nc1nc(C(F)(F)F)c(-c2c[nH]c(Nc3cccc(C(F)(F)F)c3)n2)s1`, for which the MIC was over 32 µg/mL.

A further data set has as its system Streptococcus pyogenes. The experiment in a line: Antibacterial activity against Streptococcus pyogenes ATCC 12344 assessed as reduction in microbial growth measured after 18 hrs by CLSI based broth microdilution method.
Settings: not given
It counts as functional. In outline:
as §2
With `COC(=O)c1cc(Nc2nc(-c3sc(NC(=O)c4ccccc4)nc3C(F)(F)F)cs2)cc(C(F)(F)F)c1`, the minimum inhibitory concentration (MIC) is over 32 µg/mL.

With `O=C(O)c1cc(Nc2nc(-c3sc(NC(=O)c4ccccc4)nc3C(F)(F)F)cs2)cc(C(=O)O)c1`, the MIC was over 32 µg/mL.

In the case of `CC(C)(C)C(=O)Nc1nc(C(F)(F)F)c(-c2c[nH]c(Nc3cccc(C(F)(F)F)c3)n2)s1`, the MIC was over 32 µg/mL.

For a further data set, the system named is Staphylococcus aureus. The experiment in a line: Antibacterial activity against Staphylococcus aureus ATCC 25923 assessed as reduction in microbial growth measured after 18 hrs by CLSI based broth microdilution method.
Settings: not given
The format is functional. An outline of the steps: as §2
With `COC(=O)c1cc(Nc2nc(-c3sc(NC(=O)c4ccccc4)nc3C(F)(F)F)cs2)cc(C(F)(F)F)c1`, the MIC was over 32 µg/mL.

With `O=C(O)c1cc(Nc2nc(-c3sc(NC(=O)c4ccccc4)nc3C(F)(F)F)cs2)cc(C(=O)O)c1`, the MIC was over 32 µg/mL.

For the molecule `CC(C)(C)C(=O)Nc1nc(C(F)(F)F)c(-c2c[nH]c(Nc3cccc(C(F)(F)F)c3)n2)s1`, the MIC is over 32 µg/mL.

The subject of a further data set is Escherichia coli. The data set is described as follows: Synergistic antibacterial activity against Escherichia coli CCUGT incubated for 18 to 24 hrs in presence of colistin by broth microdilution method. It counts as functional. As to conditions: time 18-24 hrs.
Regarding `COC(=O)c1cc(Nc2nc(-c3sc(NC(=O)c4ccccc4)nc3C(F)(F)F)cs2)cc(C(F)(F)F)c1`, the MAC was over 64 µg/mL.

For `O=C(O)c1cc(Nc2nc(-c3sc(NC(=O)c4ccccc4)nc3C(F)(F)F)cs2)cc(C(=O)O)c1`, the MAC is over 64 µg/mL.

On to `CC(C)(C)C(=O)Nc1nc(C(F)(F)F)c(-c2c[nH]c(Nc3cccc(C(F)(F)F)c3)n2)s1`, for which the MAC came to 32 µg/mL.

The next data set deals with Klebsiella pneumoniae. The data set is described as follows: Synergistic antibacterial activity against Klebsiella pneumoniae ATCC 13833 incubated for 18 to 24 hrs in presence of colistin by broth microdilution method. The note with it: time 18-24 hrs. It counts as functional.
Turning to `COC(=O)c1cc(Nc2nc(-c3sc(NC(=O)c4ccccc4)nc3C(F)(F)F)cs2)cc(C(F)(F)F)c1`, the MAC was over 64 µg/mL.

On to `O=C(O)c1cc(Nc2nc(-c3sc(NC(=O)c4ccccc4)nc3C(F)(F)F)cs2)cc(C(=O)O)c1`, for which the MAC is over 64 µg/mL.

Turning to `CC(C)(C)C(=O)Nc1nc(C(F)(F)F)c(-c2c[nH]c(Nc3cccc(C(F)(F)F)c3)n2)s1`, the MAC is over 64 µg/mL.

For another data set, the system named is Acinetobacter baumannii. The experiment in a line: Synergistic antibacterial activity against Acinetobacter baumannii ATCC 17978 incubated for 18 to 24 hrs in presence of colistin by broth microdilution method. It counts as functional. The note with it: time 18-24 hrs.
As to `COC(=O)c1cc(Nc2nc(-c3sc(NC(=O)c4ccccc4)nc3C(F)(F)F)cs2)cc(C(F)(F)F)c1`, the MAC is over 64 µg/mL.

Consider `O=C(O)c1cc(Nc2nc(-c3sc(NC(=O)c4ccccc4)nc3C(F)(F)F)cs2)cc(C(=O)O)c1`, for which the MAC was over 64 µg/mL.

In the case of `CC(C)(C)C(=O)Nc1nc(C(F)(F)F)c(-c2c[nH]c(Nc3cccc(C(F)(F)F)c3)n2)s1`, the MAC worked out at 16 µg/mL.

In the next data set the test system is Pseudomonas aeruginosa. The data set is described as follows: Synergistic antibacterial activity against Pseudomonas aeruginosa ATCC 27853 incubated for 18 to 24 hrs in presence of colistin by broth microdilution method. The format is functional. The note with it: time 18-24 hrs.
For `COC(=O)c1cc(Nc2nc(-c3sc(NC(=O)c4ccccc4)nc3C(F)(F)F)cs2)cc(C(F)(F)F)c1`, the MAC was over 64 µg/mL.

For `O=C(O)c1cc(Nc2nc(-c3sc(NC(=O)c4ccccc4)nc3C(F)(F)F)cs2)cc(C(=O)O)c1`, the MAC is over 64 µg/mL.

Take `CC(C)(C)C(=O)Nc1nc(C(F)(F)F)c(-c2c[nH]c(Nc3cccc(C(F)(F)F)c3)n2)s1`: the MAC is over 64 µg/mL.

For a further data set, the system named is rhinovirus A16.
Experiment: not given
The note with it: hela.
`O=C(O)c1cc(Nc2nc(-c3sc(NC(=O)c4ccccc4)nc3C(F)(F)F)cs2)cc(C(=O)O)c1`: the IC50 entry is “Not Active”.

In the next data set the test system is enterovirus D68.
Experiment: not given
The note with it: hela.
As to `COC(=O)c1cc(Nc2nc(-c3sc(NC(=O)c4ccccc4)nc3C(F)(F)F)cs2)cc(C(F)(F)F)c1`, the IC50 entry is recorded as “Not Active”.

Consider `O=C(O)c1cc(Nc2nc(-c3sc(NC(=O)c4ccccc4)nc3C(F)(F)F)cs2)cc(C(=O)O)c1`, for which the IC50 result is listed as “Not Active”.

Another data set has as its system Zika virus.
Experiment: not given
The note with it: vero e6.
`COC(=O)c1cc(Nc2nc(-c3sc(NC(=O)c4ccccc4)nc3C(F)(F)F)cs2)cc(C(F)(F)F)c1`: the IC50 result is “Not Active”.

`O=C(O)c1cc(Nc2nc(-c3sc(NC(=O)c4ccccc4)nc3C(F)(F)F)cs2)cc(C(=O)O)c1`: the IC50 entry was “Not Active”.

The subject of another data set is rhinovirus A16. The data set is described as follows: microbe, parasite or virus in culture. The note with it: Rhinovirus A, HeLa, 48 h.
Molecule `COC(=O)c1cc(Nc2nc(-c3sc(NC(=O)c4ccccc4)nc3C(F)(F)F)cs2)cc(C(F)(F)F)c1` yielded an IC50 of 2.44 µM.

For `CC(C)(C)C(=O)Nc1nc(C(F)(F)F)c(-c2c[nH]c(Nc3cccc(C(F)(F)F)c3)n2)s1`, the IC50 came to 10.4 µM.

A further data set relates to enterovirus D68. The data set is described as follows: microbe, parasite or virus in culture. The note with it: Enterovirus D, HeLa, 48 h.
Take `CC(C)(C)C(=O)Nc1nc(C(F)(F)F)c(-c2c[nH]c(Nc3cccc(C(F)(F)F)c3)n2)s1`: 5.74 µM corresponded to half-maximal inhibition (IC50).

The next data set has as its system Zika virus. The experiment in a line: microbe, parasite or virus in culture. As to conditions: Vero C1008, 72 h.
Regarding `CC(C)(C)C(=O)Nc1nc(C(F)(F)F)c(-c2c[nH]c(Nc3cccc(C(F)(F)F)c3)n2)s1`, half-maximal inhibition (IC50) required 8.52 µM.

By IC50 is commonly meant the concentration needed to halve the response being measured. Broadly, the CC50 is the concentration giving 50% cytotoxicity. As usually defined, the MIC is the lowest concentration found to suppress growth.

These data come from ChEMBL document CHEMBL5532695, “4-Trifluoromethyl bithiazoles as broad-spectrum antimicrobial agents for virus-related bacterial infections or co-infections” (RSC Med Chem, 2024).
